Bioassay records (PubChem)
PG9 binder = small molecules binding HIV-1 gp120 antibody PG9. TR-FRET gp120-PG9 antibody binding. inhibition, % at 6.7 µM. 360,000 compounds, 0.43% hits. AID 624416; in the data active = inhibition above about 8.5%
MT1-MMP act inh = MT1-MMP (human) activation inhibition; P50281; HT1080 RFP-PRO-GFP cells, GFP/RFP ratio fluorescence, overnight; percent of plate control window, DMSO zero; GFP/RFP ratio change, % at 20 µM; 360,000 compounds, 0.061% hits;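 active = GFP/RFP ratio change of at least 30% with cell ATP level not reduced by more than half and red fluorescence within 50% of control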
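Assay system: HT1080 RFP-PRO-GFP cells. Benchmarks: DMSO vehicle wells and RFP-L50D-GFP reporter cell wells. Times: overnight cell settling, then overnight compound exposure, 37 °C, 5% CO2. Compound: 20 µM single dose, 1% DMSO. Read-out basis: GFP/RFP fluorescence ratio.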
Rev-erbA mod = Rev-erb alpha (human) modulation; AID 1259318; Rev-erbα–FITC-DNA binding, fluorescence polarization, 90 min; activity, % at 10 µM; 370,000 compounds, 0.79% hits;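 active = activity above about 14%, limit read from the data; passing the limit was not always enough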;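 also: 0% = DMSO wells with 35 nM protein and 100% = DMSO wells with 750 nM protein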
NR2E3 ag-1 = human photoreceptor-specific nuclear receptor agonism. Q9Y5X4. CHO-S Gal4-NCOR/VP16-NR2E3 two-hybrid, luciferase. 360,000 compounds, 0.35% hits. AID 602229. inhibition of corepressor binding, % at 3.98 µM;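 active = inhibition above the mean of all tested compounds plus 3 SD, cut at about 70% in these data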;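 also: 0% = DMSO with NR2E3 transfected cells and 100% = cells lacking NR2E3 construct; higher means lower luciferase signal from less NR2E3 corepressor binding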
Target sequence (Q9Y5X4 whole entry, looked up, the tested form may be a part): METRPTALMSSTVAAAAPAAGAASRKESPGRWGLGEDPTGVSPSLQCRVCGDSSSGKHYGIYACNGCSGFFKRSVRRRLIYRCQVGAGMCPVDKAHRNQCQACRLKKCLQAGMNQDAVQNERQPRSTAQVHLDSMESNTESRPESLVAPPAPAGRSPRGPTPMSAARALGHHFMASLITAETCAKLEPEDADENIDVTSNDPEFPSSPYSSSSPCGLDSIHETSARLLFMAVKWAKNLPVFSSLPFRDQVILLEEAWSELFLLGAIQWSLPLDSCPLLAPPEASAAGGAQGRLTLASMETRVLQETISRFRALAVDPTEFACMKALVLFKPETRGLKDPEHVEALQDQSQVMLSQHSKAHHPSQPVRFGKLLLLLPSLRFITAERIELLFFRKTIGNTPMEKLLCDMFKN
SKN-1 inh = blocks SKN-1 activity in C. elegans; C. elegans VP596 Pgst-4::GFP/RFP ratio, acrylamide-induced, 24 h; inhibition, % at 21.8 µM; 360,000 compounds, 0.49% hits; AID 624304;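 active = interference check ratio from 0.5 to 1.5 plus GFP to RFP signal ratio inhibition reaching or exceeding a fixed threshold, cut at about 30% in these data, passing the limit was not always enough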
NR2E3 ag-2 = NR2E3 (human) agonism; GST-NR2E3/biotin-RetCOR TR-FRET, 1536-well; 320,000 compounds, 0.12% hits; AID 2300; inhibition of corepressor binding, % at 4.78 µM;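 active = percent inhibition above the cutoff of mean plus 3 SD of all tested compounds, set per screening campaign, cut at about 20% in these data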;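 also: 0% = DMSO wells and 100% = biotin wells as full block of FRET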
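Format: 1536-well format; test system: GST-NR2E3 and biotin-RetCOR proteins; read-out basis: percent inhibition of TR-FRET ratio; timing: 5 h incubation at 4 °C; detection: time-resolved FRET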
Rev-erbA confirm = Rev-erb alpha (human) modulation, hit confirmation. shares compounds with Rev-erbA mod. Rev-erb alpha FITC-DNA binding, fluorescence polarization, 90 min. activation, % at 25 µM. 3,000 compounds, 61% hits;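 active = activation at or above a set limit, or at least 3 SD above the negative control mean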;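 also: 0% = 35 nM protein with DMSO and 100% = 750 nM protein high control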
RORg counter = affects RORgamma DNA binding in a Rev-erb alpha counter-screen | shares compounds with Rev-erbA mod | purified RORgamma protein-FITC-DNA binding, fluorescence polarization | IC50, µM | 910 compounds, 8% hits;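 active = Compounds whose fitted half-maximal concentration for disrupting protein-DNA binding is below 10 micromolar; the record names Rev-erb in its text, so the target is in doubt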
Active calls of the source: *; i = inactive; . = no result shown; ! = not active in a repeat. The list is not random: actives were taken first. Their share in the collection is about 1.9%.

SMILES | PG9 binder | MT1-MMP act inh | Rev-erbA mod | NR2E3 ag-1 | SKN-1 inh | NR2E3 ag-2 | Rev-erbA confirm | others
CCSc1nnc(NC(=O)CSc2nc3c(cc2C#N)CCCC3)s1 | 0.1 | 0.5 | 34.3* | -99.8 | 11.7 | -0.6 | 18.6*
CCSc1nc(C2CC2)cc(-c2cccs2)c1C#N | -0.1 | -1.0 | 6.7 | -10.6 | 45.0 | 1.5 | .
CN(C)c1ccc(C=C2C=C(c3ccccc3)OC2=O)cc1 | -2.4 | 2.8 | 31.9* | -18.9 | 87.2 | . | 0.5
COCCCNC(=O)C[C@H]1C[C@@]2(C(=O)OC)C(=C[C@H](COCc3ccccc3)O[C@@H]2C)N(CCC2=CCCCC2)C1=O | -0.1 | . | -4.1 | . | . | . | .
Cc1cccc(-c2nnn3c2nc(NCCc2ccc(S(N)(=O)=O)cc2)c2ccccc23)c1 | 1.2 | 0.0 | 78.3* | -13.5 | -3.7 | 4.8 | 56.2* | RORg counter=i
COc1cc(NC(=O)c2nccn2C)cc(C(=O)Nc2cccc(C(F)(F)F)c2)c1 | -1.6 | 0.2 | 19.1*! | -28.7 | 11.5 | 3.4 | 15.0*
O=S1(=O)N[C@H](Cc2ccccc2)COc2cccc(N3CCN(Cc4ccccc4F)CC3)c21 | -1.5 | 6.1 | 5.2 | -24.6 | 0.1 | . | .
Cc1ccc(C(=O)Oc2ccc(-c3nccc(-c4ccccn4)n3)cc2)cc1 | 0.8 | 0.3 | 19.6* | -61.3 | -12.2 | 2.1 | 15.1
COC(=O)c1cc([N+](=O)[O-])c(C)c(C)n1 | 0.2 | -2.6 | 2.5 | -11.4 | 0.5 | . | .
O=C(CSc1ncnc2c1oc1ccccc12)Nc1ccc2c(c1)OCCO2 | 8.2 | 0.2 | 676.1* | 10.1 | 7.4 | -0.9 | 568.7* | RORg counter=i
CCOC(=O)N1CCC(NC(=O)c2cc3c(-c4ccc(Cl)cc4)nn(C)c3s2)CC1 | -1.0 | -2.9 | 20.1* | 4.8 | -4.6 | 3.1 | 18.7*
Cc1nc(SCc2nc3ccccc3[nH]2)c2oc3ccccc3c2n1 | -4.7 | 8.3 | -6.0 | 17.7 | -9.0 | -0.9 | .
c1ccc(NCc2cccnc2)cc1 | -0.3 | 2.1 | 3.5 | -9.4 | -0.5 | 1.5 | .
O=C(CCCC(=O)OCC(=O)c1cccs1)Nc1ccc(Oc2ccccc2)cc1 | -0.2 | 5.4 | 68.3* | -16.5 | -26.6 | 0.7 | 48.0* | RORg counter=>40
CCc1cc2cc3c(cc2nc1SCC(=O)Nc1nccs1)OCO3 | 14.5* | -8.8 | 224.8* | -19.2 | 7.3 | 2.2 | 122.5* | RORg counter=>40
O=[N+]([O-])c1ccc(/C=C/c2ccc3cccc([N+](=O)[O-])c3n2)cc1 | -2.2 | -1.5 | -2.0 | -59.2 | 4.8 | 3.6 | .
Cc1nn(-c2cc(N3CCCCC3)ccc2N)c(=O)c2ccccc12 | -1.3 | 5.8 | -2.6 | -0.5 | 14.3 | -3.7 | .
CC/C(=N\Nc1ccccc1[N+](=O)[O-])c1ccc(O)cc1 | -4.0 | 15.2 | 14.7* | -46.0 | 2.9 | -0.9 | -2.4
CCOC(=O)N1CCN(c2ncnc3c2oc2nc(C(C)C)c4c(c23)CCC4)CC1 | 3.0 | -1.5 | 44.6* | -24.6 | -4.2 | 0.3 | 83.7* | RORg counter=>40
COc1ccc(Cl)cc1-c1cc(C(=O)Nc2ccc(F)cc2)[nH]n1 | 0.1 | 2.0 | 66.6* | 1.4 | -0.3 | . | 48.0* | RORg counter=>40
O=C(Cc1ccc(NC(=O)C2CCN(C(=O)C3CCCC3)CC2)cc1)Nc1cccc(C(=O)N2CCCC2)c1 | 0.6 | . | -6.5 | . | . | . | .
c1ccc(-c2ccccc2C2Cc3nnccc3CN2)cc1 (stereo unspecified) | 0.6 | . | -2.9 | . | . | . | .
Cc1ccc2cc(CCNC(=O)C(=O)c3c(C)[nH]c4ccccc34)c(=O)[nH]c2c1 | 0.9 | -3.0 | 3.5 | 20.4 | 1.4 | 4.3 | .
COc1cc2c(cc1NC(=O)CSc1nnc(-c3cccc(Cl)c3)n1Cc1ccco1)oc1ccccc12 | . | . | -9.9 | . | . | . | .
Cc1cc(C)c(C#N)c(SCCS(=O)(=O)c2ccc(Cl)cc2)n1 | 1.0 | -5.5 | 3.0 | 5.7 | -7.5 | -4.7 | .
SMILES | PG9 binder | MT1-MMP act inh | Rev-erbA mod | NR2E3 ag-1 | SKN-1 inh | NR2E3 ag-2 | Rev-erbA confirm | others
CSc1ccc(SC2CN(Cc3ccc(C)cc3)S(=O)(=O)C2)cc1 (stereo unspecified) | 1.8 | . | 25.0* | . | . | . | 28.3* | RORg counter=>40
CC(=O)Nc1ccc(S(=O)(=O)Nc2ccn(Cc3ccccc3Cl)n2)cc1 | -1.7 | 1.9 | 14.7* | -7.2 | 4.6 | . | -3.2
CCOC(=O)c1cc(=O)[nH]c2ccccc12 | 0.6 | -6.3 | -3.1 | -7.0 | 0.3 | 0.5 | .
O=C(Nc1cccnc1Cl)c1cc2c(s1)-c1ccccc1OC2 | 2.0 | -2.7 | 12.8 | -33.2 | 8.7 | 1.0 | .
CCOC(=O)c1c(-c2ccccc2)csc1NC(=O)/C(C#N)=C/c1ccc(O)c(OC)c1 | 1.8 | -95.5 | 26.3* | -1.4 | 7.6 | -2.0 | 36.5* | RORg counter=>40
N#Cc1cc2cc3c(cc2nc1SCC(=O)N1CCCC1)OCCO3 | . | -0.1 | . | -82.1 | 0.4 | -0.8 | .
CCOC(=O)C1CCN(c2c(-c3ccccc3)c3cc(Cl)ccc3[nH]c2=O)CC1 | -1.4 | -7.6 | 37.2* | 27.0 | 7.3 | -2.7 | 8.4
CCOc1ccc(N=C(C)Nc2ccc(OCC)cc2)cc1 | . | . | -3.5 | . | . | . | .
CN(C)c1ccc(/C=C2/C=C(c3ccc4c(c3)CCCC4)OC2=O)cc1 | 1.5 | 14.4 | 24.6* | -16.9 | 11.5 | 0.8 | 3.1
O=C(/C=C1\OCc2ccccc21)OCc1ccccc1 | 0.2 | 2.0 | -3.0 | . | 15.4 | . | .
Cc1ccc2nc(NC(=O)CSc3ncnc4c3oc3ccccc34)sc2c1 | -5.9 | 0.9 | 9.0 | -0.4 | -10.1 | . | .
Cc1nonc1NC(=O)CSc1nc2cc(Cl)ccc2c2c1CCCC2 | . | 2.6 | 173.2* | 9.1 | 1.9 | 1.3 | 131.6*
COc1ccc(CC(=O)OCc2cc3cccc(C)c3[nH]c2=O)cc1 | . | 4.5 | 24.0 | -7.4 | 4.3 | 4.0 | .
Cc1ccc(C(=O)OCC(=O)N2CCC(c3ccccc3)=N2)c(C)c1 | -0.7 | -0.6 | -0.8 | 27.9 | 1.4 | -1.8 | .
COC(=O)c1ccc2nc(Nc3nc4ccc(F)cc4s3)sc2c1 | 1.9 | -5.3 | 47.5* | 27.2 | 4.0 | -0.7 | 54.2*
O=C(Nc1ccc(NC(=O)c2ccco2)c(Cl)c1)c1ccccc1 | -0.2 | -4.9 | 0.3 | -20.9 | 4.8 | -0.3 | .
CCCc1nc(SCC(=O)NC2CC2)c2c(C)c(C)sc2n1 | -1.2 | -3.7 | 21.6* | -6.8 | -2.5 | 3.3 | 7.7
COC(=O)c1ccccc1S(=O)(=O)NC(=O)[C@H]1O[C@@H](n2ccc(=O)[nH]c2=O)[C@H](O)[C@@H]1O | 1.5 | . | 0.0 | . | . | . | .
